We go through two compounds from article PMC6543826 (Bioorganic chemistry, 2018).

The structures appear in SMILES notation. Like-named read-outs stand apart in the source and are kept apart here.

The subject of test [1] is COLO 205. The test is described as follows: NCI-60 SRB screen, Colon cancer. It counts as cell-based. The essentials: (§1)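 Five-dose NCI-60 protocol (DTP, NCI). Absorbance was read at time zero (Tz), for untreated control (C) and at five compound levels (Ti), with SRB protein-stain end point read spectrophotometrically. GI50 from [(Ti−Tz)/(C−Tz)]×100 = 50; TGI from Ti = Tz; LC50 from [(Ti−Tz)/Tz]×100 = −50. A parameter not reached is given as greater than the highest concentration tested.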

Test [2] relates to UACC-257. The test is described as follows: NCI-60 SRB screen, Melanoma. It counts as cell-based. The essentials: as §1
The test system of test [3] is NCI/ADR-RES. The test is described as follows: NCI-60 SRB screen, Ovarian cancer. It counts as cell-based. The method, boiled down:
as §1

Test [4] deals with 786–0. In words: NCI-60 SRB screen, Renal cancer. In kind it is cell-based. The method, boiled down: as §1
The subject of test [5] is TK-10. In words: NCI-60 SRB screen, Renal cancer. It counts as cell-based. The essentials: as §1
Test [6] has as its system MDA-MB-231/ATCC. The test is described as follows: NCI-60 SRB screen, Breast cancer. It counts as cell-based. The essentials:
as §1

The subject of test [7] is HS 578 T. In words: NCI-60 SRB screen, Breast cancer. In kind it is cell-based. The essentials:
as §1

Test [8] deals with ERK substrates (p90RSK and ELK) phosphorylation in A375 cells. The test is described as follows: western blotting of MAPK pathway phosphorylation in A375 cells after EGF. Particulars: for phosphorylation of ERK substrates (p90RSK and ELK), in words: A375, 0.5–25 μM, EGF stimulation; for concentration enough to inhibit ELK phosphorylation / concentration enough to inhibit p-90RSK phosphorylation: A375, 12 h, then EGF 100 nM; for effect on ERK or MKK½ phosphorylation or the JNK pathway: A375, EGF stimulation. It counts as cell-based, human. The essentials: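 A375 cells (1,000,000 per well) were seeded 24 h, then treated with DMSO or test compound (0.5–25 μM) in serum-free medium for 4 or 12 h. Cells were stimulated with 100 nM EGF for 10–15 min, lysed, and 60 μg lysate was blotted. Probes: phospho-p90RSK (Thr573), RSK, phospho-Elk-1 (Ser383), phospho- and total ERK1/2, phospho-JNK (Thr183/Tyr185). Done twice.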
On the technique in general: A western blot detects proteins with antibodies after separation by electrophoresis.

Test [9] deals with NCI-60 panel of tumor cell lines. In words: cells. Particulars: Homo sapiens.
In test [10] the target is ERK2 (Rattus norvegicus, UniProt P63086). The test is described as follows: steady-state kinetic experiments, ERK2 with varied Mg-ATP. In kind it is biochemical. As to conditions: versus ATP, double reciprocal plot. The method, boiled down: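 Activated rat ERK2 was run in the radiometric kinase buffer with 50 μM His-Ets-1. Mg-ATP was varied (10–2000 μM) at several fixed test compound concentrations (0–54 μM). Initial rates were taken from product-versus-time plots. Mechanism was assessed from a double-reciprocal plot of 1/V0 versus 1/[Mg-ATP].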
Chain of ERK2 (P63086 whole entry): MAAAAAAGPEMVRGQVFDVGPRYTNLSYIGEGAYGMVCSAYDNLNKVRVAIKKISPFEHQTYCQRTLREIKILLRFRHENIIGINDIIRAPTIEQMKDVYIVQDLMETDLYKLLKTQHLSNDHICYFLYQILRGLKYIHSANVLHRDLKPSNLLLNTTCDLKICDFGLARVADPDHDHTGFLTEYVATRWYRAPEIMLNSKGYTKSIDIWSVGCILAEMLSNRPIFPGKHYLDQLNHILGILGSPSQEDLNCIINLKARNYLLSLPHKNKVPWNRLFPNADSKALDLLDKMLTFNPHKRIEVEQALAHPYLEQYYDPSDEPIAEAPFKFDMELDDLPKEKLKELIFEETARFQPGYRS

For orientation: TGI means the concentration at which net growth stops. Higher therefore signals less potent growth arrest. The GI50 is the concentration that inhibits growth by half.

With `O=C1c2ccccc2C(=O)c2c1oc1c2c(=O)[nH]c2ccc(Cl)cc21` [3b, 2-Chloronaphtho[2′,3′:4,5]furo[3,2-c]quinoline-6,7,12(5H)-trione], the TGI in test [1] (COLO 205, five-dose) is 27.54 µM; in test [2] (UACC-257, five-dose) it was 3.39 µM; in test [3] (five-dose), 1.78 µM; in test [4] (786–0, five-dose) it was 0.54 µM; in test [5] (TK-10, five-dose), 1.10 µM; in test [6] (MDA-MB-231/ATCC, five-dose), 0.51 µM. For the same compound, the TGI in test [7] (HS 578 T, five-dose) is 1.38 µM. The GI50 in test [1] (Homo sapiens, COLO 205) turned out to be 10.5 µM; in [2] (Homo sapiens, UACC-257), 1320 nM; in test [3] (Homo sapiens), 350 nM; in test [4] (Homo sapiens, 786-0), 220 nM; in test [5] (Homo sapiens, TK-10), 380 nM; in test [6] (Homo sapiens, MDA-MB-231), 170 nM. The GI50 in [7] (Homo sapiens, Hs-578T) was 260 nM; in [9] (read-out: GI50, average across all cell lines tested), 240 nM; in test [9] (read-out: GI50 values, range over all cell lines), 140 to 10500 nM. The CC50 amounted to 72.4 µM in test [1] (Homo sapiens, COLO 205, read-out: LC50); 8.51 µM in test [2] (Homo sapiens, UACC-257, read-out: LC50); 34.7 µM in [3] (Homo sapiens, read-out: LC50); 2450 nM in test [4] (Homo sapiens, 786-0, read-out: LC50); 6.03 µM in test [5] (Homo sapiens, TK-10, read-out: LC50); 2820 nM in [6] (Homo sapiens, MDA-MB-231, read-out: LC50). Further, the CC50 is above 100 µM in [7] (Homo sapiens, Hs-578T, read-out: LC50) and 7.58 µM in [9] (read-out: LC50, average). In addition, the “phosphorylation of ERK substrates (p90RSK and ELK), in words” value in [8] is reported as “dose-dependent inhibition”. Moreover, the “concentration enough to inhibit ELK phosphorylation” value in [8] is 10 µM. For the same compound, the “concentration enough to inhibit p-90RSK phosphorylation” value in [8] was determined as 25 µM. Besides, the “effect on ERK or MKK½ phosphorylation or the JNK pathway” value in test [8] is recorded as “no effect”.
On to `O=C1C(Cl)=C(c2c(O)c3c(=O)n(-c4ccccc4)c4ccccc4c3oc2=O)C(=O)c2ccccc21` [compound 6, 3-(3-Chloro-1,4-dioxo-1,4-dihydronaphthalen-2-yl)-4-hydroxy-6-phenyl-2H-pyrano[3,2-c]quinoline-2,5(6H)-dione], for which the “mechanism of ERK2 inhibition” value in [10] was “competitive inhibition”. For the same compound, in [8], the “phosphorylation of ERK substrates (p90RSK and ELK), in words” value is reported as “dose-dependent inhibition”; the “concentration enough to inhibit ELK phosphorylation” value was determined as 2.5 µM; the “concentration enough to inhibit p-90RSK phosphorylation” value amounted to 10 µM; the “effect on ERK or MKK½ phosphorylation or the JNK pathway” value was “no effect”.
